Laboratory results: ChEMBL document CHEMBL1154775, “Discovery of dermorphin-based affinity labels with subnanomolar affinity for mu opioid receptors” (J Med Chem, 2009)
Activity calls are given as the source filed them. No cut-off for these calls is given here. Numbered stars: 1 amine (or outer) side, 2 acyl side, 3 side chain; on linkers, the order of the positions; unused ones are H or OH. Square brackets hold non-standard residues; d marks the D form. Peptide text beside a SMILES is read from it. X6 = O=C(CBr)N(CCCC[C@@H](N[*:1])C(=O)[*:2])C(=O)CBr; X1 = O=C(CBr)N(CCC[C@@H](N[*:1])C(=O)[*:2])C(=O)CBr; X7 = CC(=O)N(CCCC[C@@H](N[*:1])C(=O)[*:2])C(C)=O; X8 = CC(=O)N(CCC[C@@H](N[*:1])C(=O)[*:2])C(C)=O; X5 = O=C([C@@H](CCCCN(N=C=S)N=C=S)N[*:1])[*:2]; X4 = O=C([C@@H](CCCN(N=C=S)N=C=S)N[*:1])[*:2]

What was measured:
Mu-type opioid receptor [1] = target: Mu-type opioid receptor (Cavia porcellus, UniProt P97266); test: Displacement of beta-[3H]FNA from mu opioid receptor in guinea pig brain membrane; type: cell membranes
Mu-type opioid receptor [2] = target: T1, Mu-type opioid receptor (Homo sapiens, UniProt P35372); test: Displacement of [3H]DAMGO from mu opioid receptor expressed in CHO cells after 90 mins by scintillation counting relative to dermorphin; type: cell-based
[3] = Ratio of dermorphin selectivity for mu opioid receptor over delta opioid receptor to compound selectivity for mu opioid receptor over delta opioid receptor
[4] = target: Delta-type opioid receptor (Homo sapiens, UniProt P41143); test: Displacement of [3H]DPDPE from delta opioid receptor expressed in CHO cells after 90 mins by scintillation counting; type: cell-based
How it was run: (§1)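 Competitive radioligand binding on CHO cells stably expressing MOR or DOR. Radioligand was [3H]DAMGO for MOR and [3H]DPDPE for DOR. IC50 values were measured under standard conditions.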

Mu-type opioid receptor [5] = target: T1, Mu-type opioid receptor; conditions: CHO; 0.43 nM
Mu-type opioid receptor [6] = target: T1, Mu-type opioid receptor; test: Displacement of [3H]DAMGO from mu opioid receptor expressed in CHO cells after 90 mins by scintillation counting; type: cell-based; how it was run: as §1
[7] = Selectivity ratio of IC50 for delta opioid receptor to IC50 for mu opioid receptor
How it was run: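 MOR selectivity was calculated as the ratio of DOR IC50 to MOR IC50. Both IC50s came from CHO-cell binding, with [3H]DPDPE as the DOR radioligand and [3H]DAMGO as the MOR radioligand. Ratios depend on the radioligand concentration used.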

[8] = target: Mu-type opioid receptor (Cavia porcellus) (UniProt P97266); test: Ratio of compound IC50 to beta-FNA IC50 for mu opioid receptor in guinea pig brain membrane; type: cell membranes
Mu-type opioid receptor [9] = target: T1, Mu-type opioid receptor; test: Ratio of dermorphin IC50 to compound IC50 for mu opioid receptor expressed in CHO cells; type: cell-based
Mu-type opioid receptor [10] = target: T1, Mu-type opioid receptor; conditions: CHO; 0.11 nM
Mu-type opioid receptor [11] = target: T1, Mu-type opioid receptor; test: Inhibition of [3H]DAMGO binding to mu opioid receptor expressed in CHO cells after 90 mins by WRIB assay; type: cell-based
How it was run: (§2)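 Wash-resistant inhibition of binding in MOR-expressing CHO cell membranes. Membranes were incubated with peptide, either near its IC50 or at higher concentrations, then washed extensively to remove noncovalently bound ligand. Remaining [3H]DAMGO binding was then measured and expressed as % inhibition against untreated control. Acetylated reversible analogues were run alongside to verify that the wash was complete.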

Mu-type opioid receptor [12] = target: T1, Mu-type opioid receptor; test: Inhibition of [3H]DAMGO binding to mu opioid receptor expressed in CHO cells at 0.4 nM after 90 mins by WRIB assay; type: cell-based; how it was run: as §2
Mu-type opioid receptor [13] = target: T1, Mu-type opioid receptor; test: Inhibition of [3H]DAMGO binding to mu opioid receptor expressed in CHO cells at 7 nM after 90 mins by WRIB assay; type: cell-based; how it was run: as §2
Mu-type opioid receptor [14] = target: Mu-type opioid receptor (Rattus norvegicus, UniProt P33535); test: (§3) Inhibition of [3H]DAMGO binding to mu opioid receptor in rat brain membrane; type: cell membranes
[15] = target: Mu-type opioid receptor (Rattus norvegicus) (UniProt P33535); test: as §3; type: cell membranes
[16] = target: Mu-type opioid receptor (Rattus norvegicus) (UniProt P33535); test: Inhibition of [3H]naloxone binding to mu opioid receptor in rat brain membrane; type: cell membranes

Chain of Mu-type opioid receptor (Cavia porcellus) (P97266 whole entry): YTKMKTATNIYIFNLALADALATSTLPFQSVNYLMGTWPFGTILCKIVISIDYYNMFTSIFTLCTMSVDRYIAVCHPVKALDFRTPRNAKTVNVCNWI
Chain of Delta-type opioid receptor (P41143 whole entry): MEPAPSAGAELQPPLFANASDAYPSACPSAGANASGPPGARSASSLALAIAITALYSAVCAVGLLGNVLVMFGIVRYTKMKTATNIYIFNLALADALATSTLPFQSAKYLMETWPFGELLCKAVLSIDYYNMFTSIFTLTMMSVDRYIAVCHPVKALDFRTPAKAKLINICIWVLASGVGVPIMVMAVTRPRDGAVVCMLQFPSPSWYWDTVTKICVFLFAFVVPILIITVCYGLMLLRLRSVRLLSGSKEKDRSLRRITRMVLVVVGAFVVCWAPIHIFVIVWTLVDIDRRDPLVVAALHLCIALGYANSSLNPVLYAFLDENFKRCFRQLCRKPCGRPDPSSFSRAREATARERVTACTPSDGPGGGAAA
T1 sequence (P35372 whole entry): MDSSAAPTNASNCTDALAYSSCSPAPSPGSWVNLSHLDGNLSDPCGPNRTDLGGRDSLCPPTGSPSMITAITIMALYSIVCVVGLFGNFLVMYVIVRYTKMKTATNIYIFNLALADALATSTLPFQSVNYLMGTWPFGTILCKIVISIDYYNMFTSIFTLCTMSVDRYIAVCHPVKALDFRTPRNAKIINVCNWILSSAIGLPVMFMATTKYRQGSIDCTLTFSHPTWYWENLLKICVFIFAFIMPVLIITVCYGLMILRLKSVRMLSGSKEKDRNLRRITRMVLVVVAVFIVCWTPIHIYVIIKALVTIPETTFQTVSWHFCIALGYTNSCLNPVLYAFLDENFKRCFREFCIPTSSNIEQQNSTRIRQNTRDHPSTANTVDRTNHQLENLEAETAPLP
Chain of Mu-type opioid receptor (Rattus norvegicus) (P33535 whole entry): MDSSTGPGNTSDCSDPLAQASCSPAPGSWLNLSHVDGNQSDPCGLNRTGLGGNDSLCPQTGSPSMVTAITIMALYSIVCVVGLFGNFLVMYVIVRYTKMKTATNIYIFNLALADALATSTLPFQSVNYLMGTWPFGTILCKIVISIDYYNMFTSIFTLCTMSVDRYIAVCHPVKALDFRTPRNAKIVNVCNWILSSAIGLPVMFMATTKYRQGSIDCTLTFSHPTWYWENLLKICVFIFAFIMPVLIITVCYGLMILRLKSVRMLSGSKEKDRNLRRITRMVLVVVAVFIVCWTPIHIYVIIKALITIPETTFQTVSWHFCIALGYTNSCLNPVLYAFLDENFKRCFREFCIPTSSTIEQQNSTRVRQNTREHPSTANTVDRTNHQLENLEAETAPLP
Chain of Mu-type opioid receptor (Cavia porcellus, UniProt P97266) (P97266 whole entry): as the sequence (P97266 whole entry) above
Chain of Mu-type opioid receptor (Rattus norvegicus, UniProt P33535) (P33535 whole entry): as the sequence (P33535 whole entry) above

| SMILES | Activity (Mu-type opioid receptor [2]) | IC50 [4] [nM] | IC50 (Mu-type opioid receptor [6]) [nM] | Ratio IC50 [7] | Ratio IC50 [8] | also measured |
| --- | --- | --- | --- | --- | --- | --- |
| COC(=O)/C=C/C(=O)N[C@@H]1CC[C@@]2(O)[C@H]3Cc4ccc(O)c5c4[C@@]2(CCN3CC2CC2)[C@H]1O5 |  |  |  |  |  | IC50 (Mu-type opioid receptor [1]): 2.2 nM |
| N[C@@H](Cc1ccc(O)cc1)C(=O)N[C@H](CCCN(N=C=S)N=C=S)C(=O)N[C@@H](Cc1ccccc1)C(=O)NCC(=O)N[C@@H](Cc1ccc(O)cc1)C(=O)N1CCC[C@H]1C(=O)N[C@@H](CO)C(=O)O (H-Y[X4]FGYPS-OH) | 0.89 | 23.8 | 0.81 | 29 | 3 | Ratio [3]: 9; inhibition (Mu-type opioid receptor [5]): 40% |
| N[C@@H](Cc1ccc(O)cc1)C(=O)N[C@H](CCCN(C(=O)CBr)C(=O)CBr)C(=O)N[C@@H](Cc1ccccc1)C(=O)NCC(=O)N[C@@H](Cc1ccc(O)cc1)C(=O)N1CCC[C@H]1C(=O)N[C@@H](CO)C(=O)O (H-Y[X1]FGYPS-OH) | 6.54 | 342 | 0.11 | 3110 | 3 | Ratio IC50 (Mu-type opioid receptor [9]): 7; inhibition (Mu-type opioid receptor [10]): inactive; inhibition (Mu-type opioid receptor [11]): Dose-dependent effect |
| N[C@@H](Cc1ccc(O)cc1)C(=O)N[C@H](CCCCN(N=C=S)N=C=S)C(=O)N[C@@H](Cc1ccccc1)C(=O)NCC(=O)N[C@@H](Cc1ccc(O)cc1)C(=O)N1CCC[C@H]1C(=O)N[C@@H](CO)C(=O)O (H-Y[X5]FGYPS-OH) | 1.89 | 97.1 | 0.38 | 255 |  | Ratio IC50 (Mu-type opioid receptor [9]): 2; inhibition (Mu-type opioid receptor [11]): Dose-dependent effect; inhibition (Mu-type opioid receptor [12]): 31% |
| CC(=O)N(CCCC[C@@H](NC(=O)[C@@H](N)Cc1ccc(O)cc1)C(=O)N[C@@H](Cc1ccccc1)C(=O)NCC(=O)N[C@@H](Cc1ccc(O)cc1)C(=O)N1CCC[C@H]1C(=O)N[C@@H](CO)C(=O)O)C(C)=O (H-Y[X7]FGYPS-OH) | 0.02 | 436 | 29.8 | 15 |  |  |
| CC(=O)N(CCC[C@@H](NC(=O)[C@@H](N)Cc1ccc(O)cc1)C(=O)N[C@@H](Cc1ccccc1)C(=O)NCC(=O)N[C@@H](Cc1ccc(O)cc1)C(=O)N1CCC[C@H]1C(=O)N[C@@H](CO)C(=O)O)C(C)=O (H-Y[X8]FGYPS-OH) | 0.17 | 272 | 4.25 | 64 |  |  |
| N[C@@H](Cc1ccc(O)cc1)C(=O)N[C@H](CCCCN(C(=O)CBr)C(=O)CBr)C(=O)N[C@@H](Cc1ccccc1)C(=O)NCC(=O)N[C@@H](Cc1ccc(O)cc1)C(=O)N1CCC[C@H]1C(=O)N[C@@H](CO)C(=O)O (H-Y[X6]FGYPS-OH) | 0.14 | 382 | 5.23 | 73 | 3 | Ratio [3]: 4; inhibition (Mu-type opioid receptor [13]): 32% |
| CC(C)C[C@@H](CSSc1ncccc1[N+](=O)[O-])NC(=O)[C@H](Cc1ccccc1)NC(=O)CNC(=O)C(C)NC(=O)[C@@H](N)Cc1ccc(O)cc1 (stereo in doubt) |  |  |  |  |  | IC50 (Mu-type opioid receptor [14]): 19 nM; inhibition [15]: Dose-dependent effect |
| C[C@@H](NC(=O)[C@@H](N)Cc1ccc(O)cc1)C(=O)NCC(=O)N(C)c1ccccc1 |  |  |  |  |  | inhibition [16]: Dose-dependent effect |
